CHT inh = human CHT choline transport inhibition; Q9GZV3; CHT-expressing cells, membrane potential dye, choline response; active compounds read low; B-score at 10 µM; 0.86% of 310,000 active; AID 488975;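 active = B-score over 3 SD under the library average, and starting fluorescence ratio not unusually high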;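 note: choline stimulus applied at its EC90 after an EC20 pre-addition; B-score computed on integrated fluorescence ratio after choline addition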
TNAP inh noacc = inhibitors of human TNAP without phosphate acceptor | P05186 | purified TNAP, CDP-star luminescence, 30 min | inhibition, % at 20 µM | 0.26% of 200,000 active | AID 1012;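 active = tissue-nonspecific alkaline phosphatase inhibition above about 50% at 20 µM in the single-dose screen, limit read from the data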;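 note: 0% = DMSO negative control and 100% = EDTA positive control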
Target sequence (P05186 whole entry, looked up): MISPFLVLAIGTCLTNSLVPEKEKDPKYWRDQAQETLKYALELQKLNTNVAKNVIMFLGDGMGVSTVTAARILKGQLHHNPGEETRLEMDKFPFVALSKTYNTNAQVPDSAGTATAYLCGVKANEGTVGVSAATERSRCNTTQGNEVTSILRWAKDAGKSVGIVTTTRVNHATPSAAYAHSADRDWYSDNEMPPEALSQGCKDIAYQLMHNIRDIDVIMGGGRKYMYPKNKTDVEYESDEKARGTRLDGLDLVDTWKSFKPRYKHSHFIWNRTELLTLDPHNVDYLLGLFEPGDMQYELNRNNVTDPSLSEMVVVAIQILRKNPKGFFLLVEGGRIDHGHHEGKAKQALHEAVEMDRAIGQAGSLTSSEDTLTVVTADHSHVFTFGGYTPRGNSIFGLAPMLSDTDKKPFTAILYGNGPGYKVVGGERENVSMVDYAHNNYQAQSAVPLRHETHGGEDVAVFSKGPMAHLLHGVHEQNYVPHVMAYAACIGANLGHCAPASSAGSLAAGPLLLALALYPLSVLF
TNAP inh hi DEA = blocks human TNAP under high phosphate acceptor concentration. P05186. purified TNAP, CDP-star luminescence, 1 M DEA. inhibition, % at 20 µM. 0.03% of 200,000 active;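 active = over 50% inhibition of tissue-nonspecific alkaline phosphatase at 20 µM in the single-dose screen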;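 note: plate controls were DMSO wells for no effect and EDTA-quenched wells as full inhibition for full effect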
CHT PAM = human CHT allosteric activation; Q9GZV3; CHT-expressing cells, membrane potential dye, choline EC20; active compounds read high; LV-AA mutant CHT in HEK293 cells; B-score at 10 µM; 0.49% of 310,000 active; AID 488977;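 active = initial fluorescence not abnormally high and integrated response B-score, plate-corrected, over 3 SD above library mean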
ABCB6 inh 2 = inhibitors of human ABC transporter ABCB6 | Q9NP58 | K562-ABCB6 porphyrin accumulation, flow cytometry, 1 h; active compounds read low | fluorescence ratio to DMSO, % at 10 µM | 0.19% of 360,000 active | AID 602162;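 active = fluorescence ratio to DMSO below 75%, the collection mean minus 3 SD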;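 note: signal is porphyrin accumulated inside mitochondria; 100% equals median channel fluorescence of DMSO control wells; lower ratio means ABCB6 inhibition with less porphyrin fluorescence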
TNAP act hi DEA = TNAP (human) activation, high acceptor. P05186. purified TNAP, CDP-star luminescence, 1 M DEA, 30 min; active compounds read high; 0 = EDTA background, 1 = DMSO-only activity. activation factor at 20 µM. 200,000 tested, under 10 active. AID 1136;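 active = activation factor at least 2 at 20 µM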
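system = human TNAP | amount = enzyme diluted 1/800 final | reagent = 100 µM CDP-star substrate | signal = luminescent substrate turnover signal | dosing = one dose, 20 µM | benchmarks = EDTA negative control, DMSO positive control | measure = activation factor | timing = 30 min reaction, room temperature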
CHT inh conf = human CHT inhibition, confirmatory screen. shares compounds with CHT inh. CHT-expressing cells, choline membrane potential dye; LV-to-AA substituted CHT, HEK293 cells. CHT activity remaining % of control (active compounds read low), % at 10 µM. 70% of 2,400 active;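 active = choline transporter activity left, mean of duplicates at 10 µM, below buffer-only control mean minus 3 SD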;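 note: depolarization triggered by choline at its EC90 following an EC20 pre-addition; 0% = hemicholinium-3 full block and 100% = buffer-only control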
HEK293 CHT ctr = activity in parental HEK293 cells lacking CHT; shares compounds with CHT inh; membrane potential dye, choline response; active = decrease or increase beyond buffer ±3SD; membrane potential ratio readout (active if shifted either direction beyond buffer ±3SD; no single direction) at 10 µM; 4% of 2,400 active; AID 493222;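 note: parental cells lack the transporter so any hit is non-specific; ratio is peak minus trough fluorescence over baseline after EC90 choline challenge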
An asterisk follows results filed as active; i = inactive; · = no result shown. An excerpt weighted towards active compounds, which were near 1.4% of everything screened.

SMILES	CHT inh	TNAP inh noacc	TNAP inh hi DEA	CHT PAM	ABCB6 inh 2	TNAP act hi DEA	CHT inh conf	HEK293 CHT ctr
CC1(C)CC(=O)C=C(c2ccc(-c3ccccc3)cc2)C1	·	·	·	·	96	·	·	·
CCCCn1cnc2cc(C)c(C)cc21	i	-11	-4	i	96	1	·	·
O=C(NCCC1CCCCN1S(=O)(=O)c1ccccc1)C(=O)NCc1ccncc1 (configuration not stated)	i	·	·	i	95	·	·	·
COc1ccc(S(=O)(=O)N2CCCCC2)cc1NC(=O)CCC(=O)N1CCC(c2ccccc2)=N1	·	·	·	·	97	·	·	·
CCOC(=O)CC1(CC(=O)OCC)NC(=O)c2c(C)sc(C(=O)OCC)c2N1	-5.1*	-15	-6	i	·	1.1	38%*	i
COc1ccc(C(=O)OCCN2CCN(C3=NS(=O)(=O)c4ccccc43)CC2)cc1OC	i	·	·	i	100	·	·	·
Cc1c2c(n3c(nc4ccccc43)c1C#N)N(c1ccccc1)CC2	·	-24	-2	·	·	1	·	·
Fc1ccc(CNc2ccc(N3CCN(Cc4ccccc4)CC3)cc2)cc1	i	·	·	i	97	·	i	i
CCN(CC)C(=O)CC(c1ccc(F)cc1)c1ccc(OC(C)C)cc1 (configuration not stated)	·	-12	-4	·	·	1	·	·
Cn1c2c(c(=O)c3ccccc31)CCCC2	-9*	·	·	i	97	·	3.9%*	i
CCn1cc(C(=O)NCCCOC)c(=O)c2cc(S(=O)(=O)N(C)C3CCCCC3)ccc21	i	-16	-2	i	105	1	·	·
O=C(Nc1ccc(S(=O)(=O)Nc2cnc3ccccc3n2)cc1)c1ccc(Cl)c([N+](=O)[O-])c1	-6.1*	·	·	i	99	·	60%*	i
O=S(Cc1ccccc1)CC(O)(c1ccccc1)c1ccccc1 (configuration not stated)	-5.1*	-6	-2	i	98	1	i	i
CCN(CC)CCCn1c2c(c(SCC(=O)Nc3ccc(OC(F)(F)F)cc3)nc1=O)CCC2	-12*	·	·	i	95	·	38%*	i
Oc1c(Br)cc(Br)cc1C=NCc1ccc(F)cc1	-7.1*	12	-3	i	95	1	57%*	i
Cc1nn(-c2ccccc2)c(C)c1/C=N/NC(=O)c1cc(C(C)(C)C)[nH]n1	i	-10	-4	i	106	1	·	·
CCc1cc(CC)c(/C=N/NC(N)=O)c(CC)c1/C=N/NC(N)=O	-9.3*	-14	-6	i	92	1.1	19%*	i
Cc1n[nH]c(C)c1S(=O)(=O)N1CCCC(C(=O)N2CCN(c3ccc(Cl)cc3)CC2)C1 (configuration not stated)	-5.2*	38	-3	i	104	1	i	i
Clc1cccc(CNCCNCc2cccc(Cl)c2)c1	-7*	-7	-6	i	104	1.1	70%*	i
CN1CCc2c(sc(NC(=O)c3ccc(S(=O)(=O)N4CCCC4)cc3)c2C(N)=O)C1	i	·	·	i	100	·	·	·
CC(C(=O)N1CCc2ccccc2C1)N1C(=O)c2ccccc2C1=O (configuration not stated)	i	·	·	i	104	·	·	·
Cc1ccc(CSc2nnc(SCC(=O)N/N=C/c3ccc(C(=O)O)cc3)s2)cc1	-5*	·	·	i	100	·	i	i
COc1ccc(/C=C/C(=O)OCC(=O)NC2CCCC2)c(OC)c1	·	·	·	·	94	·	·	·
O=C1CC(c2ccc(F)cc2)Sc2ccccc2N1 (configuration not stated)	i	-3	1	i	103	1	·	·
COc1cccc(C(=O)NC(C)c2cccc3ccccc23)c1OC (configuration not stated)	i	·	·	i	97	·	·	·
SMILES	CHT inh	TNAP inh noacc	TNAP inh hi DEA	CHT PAM	ABCB6 inh 2	TNAP act hi DEA	CHT inh conf	HEK293 CHT ctr
CCCCc1ccc(NC(=O)CSc2nc(=O)n(CCCN3CCOCC3)c3c2CCC3)cc1	-7.9*	·	·	i	96	·	21%*	i
Cc1cc(Cl)c(S(=O)(=O)N2CCCC2)cc1OCC(=O)NC1CCCCC1	-5.2*	-3	-6	i	87	1.1	57%*	i
COc1ccc(C(=O)NCc2nc(C)c(C)s2)cc1OC1CCN(C(C)C)CC1	-13*	·	·	i	95	·	3.8%*	i
CCOC(=O)c1cnc2c(C(F)(F)F)cccc2c1N1CCOCC1	-5.8*	-7	-2	i	87	1	52%*	i
Nc1ccccc1C#CCCCCO	i	-6	0	i	100	1	·	·
Cc1ccc(CNC(=O)c2ccc(CNc3c(N4CCCC4)c(=O)c3=O)cc2)cc1	i	-10	-3	i	100	1	·	·
O=C(CSc1nnc(-c2ccc(Cl)cc2)n1Cc1ccco1)c1cccs1	i	-6	1	i	108	1	·	·
c1ccc(-c2nc3cnccn3c2Nc2ccc3c(c2)OCCO3)cc1	i	-7	-1	i	101	1	·	·
Cc1oncc1C(=O)N1CCCC(CO)(Cc2ccc(F)cc2F)C1 (configuration not stated)	i	·	·	i	97	·	·	·
CCOC(=O)C1(Cc2ccccc2C#N)CCCCC1=O (configuration not stated)	·	·	·	·	91	·	·	·
CC(C)(C)c1cc(C(F)(F)F)nc(SCCCNC(=O)c2ccco2)n1	-5.5*	-7	2	i	90	1	i	i
COc1ccc2c(c1)CC(C)C/C2=N\NC(=O)c1ccco1 (configuration not stated)	-9.5*	-15	-2	i	91	1	58%*	i
COc1ccc(C(CCN2CCCCC2)c2c(OC)cc(OC)c3c(-c4ccccc4)cc(=O)oc23)cc1 (configuration not stated)	-7.1*	·	·	i	97	·	38%*	i
COc1ccc(C(=O)N2CCN(Cc3cn[nH]c3-c3ccc(OC)cc3F)CC2)cc1	i	82*	-4	i	94	1	·	·
N#CCCn1cc(/C=C2\NC(=S)N(c3ccccc3)C2=O)c(-c2ccc(F)cc2)n1	-6.8*	2	6	i	96	0.9	60%*	i
Cc1cc(N=Nc2ccccc2)c(NCC(O)C(O)C(O)CO)cc1C (configuration not stated)	-11*	30	26	i	105	0.7	30%*	i
CCOc1ccc(NC(=O)N2CCC(c3nc4ccccc4[nH]3)CC2)cc1	i	3	2	i	93	1	·	·
O=C(OCc1ccccc1Cl)c1cccnc1Cl	i	-10	-5	i	101	1	·	·
CCCCN(CCCC)CCNC(=O)c1cn(C)c2ccc(S(=O)(=O)N(C)C3CCCCC3)cc2c1=O	-6.9*	·	·	i	99	·	32%*	i
Cc1ccc(NC(=O)CN(C)CC(=O)Nc2ccc(N3CCOCC3)cc2)c(C)c1	i	-10	-7	i	95	1.1	·	·

Assay outcomes deposited in PubChem BioAssay by several laboratories.
